We go through 2 compounds from ChEMBL document CHEMBL1955829, “Synthesis and biological evaluation of 4β-sulphonamido and 4β-[(4'-sulphonamido)benzamide]podophyllotoxins as DNA topoisomerase-IIα and apoptosis inducing agents” (2012).

For experiment [1], the target named is DNA topoisomerase 2-alpha (Homo sapiens) (UniProt P11388). Kind of experiment: Inhibition of topoisomerase 2alpha in human in COLO205 cells assessed as induction of single-strand DNA breaks at 4 uM after 24 hrs by comet assay. The note with it: COLO 205. It is filed as cell-based. A digest of the protocol:
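Colo-205 cells treated 24 h at 4 µM. Electrophoresis 20 min at 40 V in 0.5% TBE pH 8. Slides stained with SYBR green 30 min and imaged by fluorescence microscopy at 20×.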

Experiment [2] deals with COLO 205. Kind of experiment: Up-regulation of topoisomerase 2alpha in human COLO205 cells at 4 uM after 24 hrs by Western blotting analysis in presence of HDAC inhibitor, trichostatin A. It is filed as functional, cell-based. An outline of the steps: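 Colo-205 cells exposed 24 h to test agent plus TSA, each at 4 µM. Western blot of lysates probed for topo-IIα, with β-actin as loading control.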
On the technique in general: Immunoblotting shows a protein as a band on a membrane.

Experiment [3] has as its target Serine-protein kinase ATM (Homo sapiens) (UniProt Q13315). Briefly: Induction of ATM activation in human COLO205 cells at 4 uM after 24 hrs by ATM S1981 staining. The note with it: COLO 205. The experiment is classed as cell-based. An outline of the steps:
(§1)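 Colo-205 cells on coverslips treated 24 h at 4 µM. Fixed in 4% paraformaldehyde, permeabilised with 0.2% Triton X-100, held in methanol overnight at 4 °C, and blocked with 1% BSA. Stained with anti-phospho-ATM (S1981) or anti-phospho-Chk1 (1:100) for 2 h at room temperature, then FITC anti-rabbit secondary for 1 h; DAPI/PI counterstain and confocal imaging.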

Experiment [4] concerns COLO 205. Kind of experiment: Cell cycle arrest in human COLO205 cells assessed as accumulation at G2/M phase at 4 uM after 24 hrs by FACS analysis in presence of HDAC inhibitor, trichostatin A (reference value: 17.41%). The experiment is classed as functional. A digest of the protocol: (§2)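 Colo-205 cells seeded at […] per 60 mm dish and treated 24 h at 4 µM; TSA arm used TSA at 4 µM for 12 h. Cells trypsinised, fixed in ice-cold 70% ethanol 30 min at 4 °C, RNase 1 mg/mL 30 min at 37 °C, then propidium iodide/citrate/Triton stain. DNA content of 20,000 events read by flow cytometry; phase percentages from histograms.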
(In general: In flow cytometry, cells or beads pass a laser one at a time.)

A further experiment has as its system HOP-62. Kind of experiment: Growth inhibition of human HOP62 cells after 48 hrs by sulforhodamine B assay. The note with it: HOP-62, 48 h. It is filed as functional. An outline of the steps:
(§3)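 Cells grown in DMEM with 10% FBS and 2 mM L-glutamine, plated at densities set by doubling time, and held 24 h before dosing. Exposure was 48 h to 0.1, 1, 10 and 100 µM in triplicate wells. Cells fixed with cold TCA (final 10%) 60 min at 4 °C and stained with 0.4% SRB 20 min. Bound dye eluted in 10 mM Tris base and read at 540 nm (690 nm reference). GI50 is the concentration giving 50% reduction in net protein gain versus control; values are the mean of three determinations.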
For orientation: In SRB staining, fixed cells bind dye roughly in proportion to their protein.

A further experiment relates to A549. Kind of experiment: Growth inhibition of human A549 cells after 48 hrs by sulforhodamine B assay. The experiment is classed as functional. To be noted: A549, 48 h. A digest of the protocol:
as §3

In experiment [5] the test system is COLO 205. Kind of experiment: Cell cycle arrest in human COLO205 cells assessed as accumulation at G1 phase at 4 uM after 24 hrs by FACS analysis in presence of HDAC inhibitor, trichostatin A (reference value: 70.57%). The experiment is classed as functional. An outline of the steps: as §2
Experiment [6] relates to COLO 205. Kind of experiment: Cell cycle arrest in human COLO205 cells assessed as accumulation at S phase at 4 uM after 24 hrs by FACS analysis in presence of HDAC inhibitor, trichostatin A (reference value: 7.89%). The experiment is classed as functional. An outline of the steps: as §2
Experiment [7] has as its target DNA topoisomerase 2-alpha (Homo sapiens) (UniProt P11388). Kind of experiment: Inhibition of topoisomerase 2alpha using pBR322 DNA as substrate at 50 uM after 30 mins by gel electrophoresis. An outline of the steps:
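Purified topo-IIα enzyme (4 U/µL) incubated with pBR322 plasmid DNA and compound at 50, 25 or 10 µM final, in fresh buffer containing ATP, KCl, MgCl2, DTT and Tris pH 8.0. Inhibition of DNA processing assessed on the resulting gel.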

Experiment [8] deals with COLO 205. Briefly: Cytotoxicity against human COLO205 cells at 4 uM after 24 hrs by MTT assay. The experiment is classed as functional, cell-based. An outline of the steps:
(§4)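 Colo-205 cells plated at 10,000 per well, left overnight, then exposed 24 h at 2, 4 or 8 µM. MTT added for 2 h at 37 °C, formazan dissolved in extraction buffer, and optical density read at 570 nm against untreated cells.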

Experiment [9] deals with COLO 205. Briefly: Induction of apoptosis in human COLO205 cells assessed as up-regulation of p21 at 4 uM after 24 hrs by Western blotting analysis. The experiment is classed as functional, cell-based. A digest of the protocol: (§5)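 Colo-205 cells treated 24 h at 4 µM and lysed in ice-cold RIPA with protease inhibitors and NaF. Protein measured by Bradford; 50 µg per lane run on 12% SDS-PAGE and transferred to PVDF. Membrane blocked 2 h, primary antibody (topo-IIα/β, p21, p16, pro-caspase-3, NF-kB p65) overnight at 4 °C, HRP secondary 1:2000 for 1 h, chemiluminescence detection; β-actin as loading control. Reduced procaspase-3 taken as caspase-3 activation.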

Experiment [10] relates to COLO 205. Briefly: Growth inhibition of human COLO205 cells after 48 hrs by sulforhodamine B assay. It is filed as functional. The note with it: COLO 205, 48 h. A digest of the protocol:
as §3

Another experiment concerns A2780. Kind of experiment: Growth inhibition of human A2780 cells after 48 hrs by sulforhodamine B assay. To be noted: A2780, 48 h. The experiment is classed as functional. An outline of the steps:
as §3

Experiment [11] concerns COLO 205. Briefly: Cytotoxicity against human COLO205 cells at 8 uM after 24 hrs by MTT assay. It is filed as functional, cell-based. A digest of the protocol: as §4
The subject of the next experiment is MCF7. Kind of experiment: Growth inhibition of human MCF7 cells after 48 hrs by sulforhodamine B assay. It is filed as functional. To be noted: MCF7, 48 h. A digest of the protocol:
as §3

Experiment [12] relates to COLO 205. Kind of experiment: Induction of apoptosis in human COLO205 cells assessed as down regulation of Bcl-2 at 4 uM after 24 hrs by ELISA. It is filed as functional, cell-based. A digest of the protocol: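 Colo-205 cells treated 24 h at 4 µM, with etoposide and camptothecin as controls. Lysates added to Bcl2-antibody-coated wells, followed by a biotin-conjugated anti-human Bcl2 monoclonal antibody, in a Bcl2 ELISA.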

The subject of experiment [13] is COLO 205. Briefly: Induction of apoptosis in human COLO205 cells assessed as up-regulation of p16 at 4 uM after 24 hrs by Western blotting analysis. The experiment is classed as functional, cell-based. A digest of the protocol: as §5
For experiment [14], the target named is T1, Serine/threonine-protein kinase Chk1 (Homo sapiens) (UniProt O14757).
T1 sequence (whole entry): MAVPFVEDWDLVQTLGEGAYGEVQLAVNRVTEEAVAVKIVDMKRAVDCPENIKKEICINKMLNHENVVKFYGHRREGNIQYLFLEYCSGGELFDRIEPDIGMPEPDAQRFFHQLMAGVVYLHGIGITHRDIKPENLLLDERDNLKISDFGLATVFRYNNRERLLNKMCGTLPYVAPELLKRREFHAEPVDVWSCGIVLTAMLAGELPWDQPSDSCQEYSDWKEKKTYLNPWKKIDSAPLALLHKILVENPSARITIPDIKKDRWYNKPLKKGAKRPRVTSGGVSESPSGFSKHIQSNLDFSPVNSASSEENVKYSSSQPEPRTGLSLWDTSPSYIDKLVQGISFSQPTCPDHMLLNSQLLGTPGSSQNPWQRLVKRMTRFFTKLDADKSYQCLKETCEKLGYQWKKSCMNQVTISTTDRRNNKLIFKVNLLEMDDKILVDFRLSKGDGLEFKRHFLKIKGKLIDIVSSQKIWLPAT
Kind of experiment: Increase in Chk1 phosphorylation at Ser345 in human COLO205 cells after 24 hrs. The note with it: COLO 205. The experiment is classed as cell-based. A digest of the protocol: as §1

Each structure is given as a SMILES string. Active and inactive are the calls of the source. The rule behind the calls is not given here.

DNA topoisomerase 2-alpha (Homo sapiens), sequence (P11388 whole entry): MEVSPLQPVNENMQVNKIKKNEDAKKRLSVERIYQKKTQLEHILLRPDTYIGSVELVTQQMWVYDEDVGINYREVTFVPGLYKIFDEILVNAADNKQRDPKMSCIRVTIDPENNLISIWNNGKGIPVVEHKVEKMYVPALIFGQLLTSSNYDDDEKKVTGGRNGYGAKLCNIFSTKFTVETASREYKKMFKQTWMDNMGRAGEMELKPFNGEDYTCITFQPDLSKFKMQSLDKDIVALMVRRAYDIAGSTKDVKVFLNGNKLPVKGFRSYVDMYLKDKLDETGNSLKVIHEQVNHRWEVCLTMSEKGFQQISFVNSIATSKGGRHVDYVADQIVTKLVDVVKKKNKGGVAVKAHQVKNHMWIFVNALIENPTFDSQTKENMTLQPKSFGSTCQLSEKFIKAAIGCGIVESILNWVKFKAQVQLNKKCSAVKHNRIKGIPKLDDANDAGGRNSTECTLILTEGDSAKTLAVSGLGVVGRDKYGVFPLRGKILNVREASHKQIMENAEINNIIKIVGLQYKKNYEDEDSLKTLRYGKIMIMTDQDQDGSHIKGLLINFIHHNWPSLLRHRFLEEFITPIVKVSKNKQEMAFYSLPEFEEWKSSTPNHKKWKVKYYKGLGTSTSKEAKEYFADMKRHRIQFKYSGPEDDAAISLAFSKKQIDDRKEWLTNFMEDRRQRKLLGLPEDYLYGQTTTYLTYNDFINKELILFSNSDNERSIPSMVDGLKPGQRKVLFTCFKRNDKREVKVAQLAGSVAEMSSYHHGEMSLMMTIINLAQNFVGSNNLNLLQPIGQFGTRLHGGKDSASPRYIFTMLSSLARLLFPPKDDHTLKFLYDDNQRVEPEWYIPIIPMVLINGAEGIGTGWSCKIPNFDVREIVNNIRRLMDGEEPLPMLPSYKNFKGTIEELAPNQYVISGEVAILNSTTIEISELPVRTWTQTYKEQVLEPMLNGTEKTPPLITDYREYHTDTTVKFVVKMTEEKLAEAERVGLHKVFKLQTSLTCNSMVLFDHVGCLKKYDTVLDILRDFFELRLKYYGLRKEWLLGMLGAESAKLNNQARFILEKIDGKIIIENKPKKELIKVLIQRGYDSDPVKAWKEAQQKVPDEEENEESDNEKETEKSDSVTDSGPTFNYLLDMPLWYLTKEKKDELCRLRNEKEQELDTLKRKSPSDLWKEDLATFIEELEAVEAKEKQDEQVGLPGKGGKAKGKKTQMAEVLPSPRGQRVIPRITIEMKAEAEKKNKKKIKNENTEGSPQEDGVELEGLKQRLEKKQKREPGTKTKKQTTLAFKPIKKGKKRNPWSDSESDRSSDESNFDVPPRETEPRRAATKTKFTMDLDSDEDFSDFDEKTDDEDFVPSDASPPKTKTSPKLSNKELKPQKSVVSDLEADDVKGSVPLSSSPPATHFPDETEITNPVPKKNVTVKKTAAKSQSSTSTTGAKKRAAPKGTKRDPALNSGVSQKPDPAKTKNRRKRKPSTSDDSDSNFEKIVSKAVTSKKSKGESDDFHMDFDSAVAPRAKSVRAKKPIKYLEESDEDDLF
Serine-protein kinase ATM (Homo sapiens), sequence (Q13315 whole entry): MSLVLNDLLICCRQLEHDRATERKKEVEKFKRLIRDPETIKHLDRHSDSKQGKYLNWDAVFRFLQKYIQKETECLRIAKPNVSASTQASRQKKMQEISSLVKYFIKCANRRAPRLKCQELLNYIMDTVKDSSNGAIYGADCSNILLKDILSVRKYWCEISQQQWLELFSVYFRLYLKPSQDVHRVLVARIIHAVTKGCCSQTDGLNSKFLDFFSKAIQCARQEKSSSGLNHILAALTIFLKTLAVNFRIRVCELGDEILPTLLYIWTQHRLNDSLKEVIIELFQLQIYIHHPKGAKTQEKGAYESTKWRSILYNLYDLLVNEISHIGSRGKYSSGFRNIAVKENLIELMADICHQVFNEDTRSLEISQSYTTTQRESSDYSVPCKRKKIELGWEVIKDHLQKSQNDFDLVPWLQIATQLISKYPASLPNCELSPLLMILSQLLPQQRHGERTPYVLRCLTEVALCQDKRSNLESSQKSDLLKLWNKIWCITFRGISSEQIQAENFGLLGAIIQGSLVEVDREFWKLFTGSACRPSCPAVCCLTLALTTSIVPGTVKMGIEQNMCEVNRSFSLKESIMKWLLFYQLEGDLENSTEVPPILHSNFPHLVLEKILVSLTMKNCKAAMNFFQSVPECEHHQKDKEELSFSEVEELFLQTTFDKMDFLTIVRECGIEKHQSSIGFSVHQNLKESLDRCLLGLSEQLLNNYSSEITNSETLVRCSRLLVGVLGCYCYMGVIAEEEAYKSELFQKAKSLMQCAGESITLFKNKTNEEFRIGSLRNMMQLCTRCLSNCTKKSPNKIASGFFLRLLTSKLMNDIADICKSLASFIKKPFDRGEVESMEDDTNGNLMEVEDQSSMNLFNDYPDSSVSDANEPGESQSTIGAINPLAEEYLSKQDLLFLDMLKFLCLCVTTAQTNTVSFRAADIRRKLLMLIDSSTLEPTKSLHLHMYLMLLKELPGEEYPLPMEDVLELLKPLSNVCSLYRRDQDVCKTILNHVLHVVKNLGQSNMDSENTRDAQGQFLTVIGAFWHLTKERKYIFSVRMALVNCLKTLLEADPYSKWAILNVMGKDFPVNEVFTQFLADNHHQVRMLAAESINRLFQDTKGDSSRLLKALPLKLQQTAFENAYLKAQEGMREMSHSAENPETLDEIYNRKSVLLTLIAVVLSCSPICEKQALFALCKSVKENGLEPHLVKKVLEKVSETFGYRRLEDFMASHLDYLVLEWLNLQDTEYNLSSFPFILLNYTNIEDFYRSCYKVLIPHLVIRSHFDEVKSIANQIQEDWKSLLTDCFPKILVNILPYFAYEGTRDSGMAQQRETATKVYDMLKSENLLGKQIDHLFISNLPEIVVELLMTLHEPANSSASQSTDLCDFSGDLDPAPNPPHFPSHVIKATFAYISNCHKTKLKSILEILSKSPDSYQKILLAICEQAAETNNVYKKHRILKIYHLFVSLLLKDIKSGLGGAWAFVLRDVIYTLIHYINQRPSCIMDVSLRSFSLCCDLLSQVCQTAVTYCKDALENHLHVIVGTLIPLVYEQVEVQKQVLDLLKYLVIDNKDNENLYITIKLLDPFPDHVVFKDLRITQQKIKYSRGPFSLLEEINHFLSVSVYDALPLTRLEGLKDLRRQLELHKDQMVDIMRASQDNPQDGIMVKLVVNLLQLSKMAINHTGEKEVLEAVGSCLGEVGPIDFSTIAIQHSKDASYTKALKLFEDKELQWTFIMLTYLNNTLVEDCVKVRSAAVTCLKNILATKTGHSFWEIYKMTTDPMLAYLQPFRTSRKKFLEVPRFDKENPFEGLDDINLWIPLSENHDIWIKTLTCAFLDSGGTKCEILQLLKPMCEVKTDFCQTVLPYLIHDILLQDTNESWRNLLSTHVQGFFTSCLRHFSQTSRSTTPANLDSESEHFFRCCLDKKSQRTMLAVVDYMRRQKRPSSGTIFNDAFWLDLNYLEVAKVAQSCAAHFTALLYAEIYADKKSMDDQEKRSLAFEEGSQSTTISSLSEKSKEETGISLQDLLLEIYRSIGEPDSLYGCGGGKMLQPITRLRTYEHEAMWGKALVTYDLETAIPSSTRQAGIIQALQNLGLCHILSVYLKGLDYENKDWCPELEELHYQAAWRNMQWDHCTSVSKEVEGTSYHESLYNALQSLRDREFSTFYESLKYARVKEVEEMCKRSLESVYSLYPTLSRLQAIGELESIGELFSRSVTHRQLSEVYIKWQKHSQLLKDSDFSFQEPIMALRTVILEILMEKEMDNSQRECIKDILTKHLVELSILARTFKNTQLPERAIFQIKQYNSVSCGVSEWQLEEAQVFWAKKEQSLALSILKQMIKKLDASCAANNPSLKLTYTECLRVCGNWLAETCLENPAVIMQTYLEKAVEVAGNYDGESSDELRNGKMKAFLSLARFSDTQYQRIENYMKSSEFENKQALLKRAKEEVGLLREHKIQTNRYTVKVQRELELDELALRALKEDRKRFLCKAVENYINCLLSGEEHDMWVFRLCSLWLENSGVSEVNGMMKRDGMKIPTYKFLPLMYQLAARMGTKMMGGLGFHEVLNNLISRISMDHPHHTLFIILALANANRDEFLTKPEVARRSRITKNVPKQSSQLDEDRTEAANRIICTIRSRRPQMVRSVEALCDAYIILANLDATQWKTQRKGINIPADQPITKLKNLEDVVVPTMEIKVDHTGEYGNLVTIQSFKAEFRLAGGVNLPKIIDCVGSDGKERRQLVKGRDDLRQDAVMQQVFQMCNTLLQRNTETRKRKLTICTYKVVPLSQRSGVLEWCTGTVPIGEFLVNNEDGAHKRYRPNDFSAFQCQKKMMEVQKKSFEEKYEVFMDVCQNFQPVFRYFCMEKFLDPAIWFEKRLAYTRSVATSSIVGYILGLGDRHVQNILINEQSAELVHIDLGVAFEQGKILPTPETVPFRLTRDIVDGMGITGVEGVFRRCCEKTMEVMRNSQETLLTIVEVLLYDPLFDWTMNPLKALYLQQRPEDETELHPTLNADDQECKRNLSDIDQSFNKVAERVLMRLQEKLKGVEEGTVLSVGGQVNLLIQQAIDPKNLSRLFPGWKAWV

In general, inhibition refers to the share of the control response that was lost under treatment. Usually GI50 stands for the concentration that inhibits growth by half. `COC(=O)c1sccc1S(=O)(=O)N[C@@H]1c2cc3c(cc2[C@@H](c2cc(OC)c(OC)c(OC)c2)[C@H]2C(=O)OC[C@@H]21)OCO3`: the inhibition in experiment [1] was found to be 60%. Moreover, the result (with COLO 205 [2]; in [3]; in the experiment with COLO 205 [8]; in the experiment with COLO 205 [9]; in the experiment with COLO 205 [11]; with COLO 205 [12]) was Active. Besides, the result (in the experiment with COLO 205 [13]; in [14]) was Active. Moreover, the Activity with COLO 205 [4] is recorded as 15.7%; in the experiment on COLO 205 [5] it was 18.8%; in the experiment on COLO 205 [6], 7.85%. Moreover, the GI50 in the experiment with HOP-62 was 40 nM; in the experiment with A549 it was 150 nM; in the experiment on COLO 205 [10] it was 40 nM; in the experiment on A2780, 50 nM; with MCF7, 180 nM. For the same compound, the inhibition entry in [7] was “Active”.
On to `COc1cc([C@@H]2c3cc4c(cc3[C@@H](O[C@@H]3O[C@@H]5CO[C@@H](C)O[C@H]5[C@H](O)[C@H]3O)[C@H]3COC(=O)[C@H]23)OCO4)cc(OC)c1O` [ETOPOSIDE], for which the inhibition entry in experiment [1] and in experiment [7] was “Active” throughout. Also, the outcome (in the experiment with COLO 205 [2]; in experiment [3]; in the experiment with COLO 205 [8]; with COLO 205 [9]; in the experiment on COLO 205 [11]; in the experiment on COLO 205 [12]) was Active. For the same compound, the outcome (in the experiment on COLO 205 [13]; in [14]) was Active. The Activity in the experiment on COLO 205 [4] is on record as 13.28%; in the experiment on COLO 205 [5], 21.74%; with COLO 205 [6], 8.55%. Moreover, the GI50 worked out at 800 nM with HOP-62; 3080 nM in the experiment with A549; 130 nM in the experiment with COLO 205 [10]; 1310 nM in the experiment on A2780; 2110 nM with MCF7.
